In ChEMBL document CHEMBL5252510, “A Novel Potent Oral Series of VEGFR2 Inhibitors Abrogate Tumor Growth by Inhibiting Angiogenesis” (J Med Chem, 2016):
Activity calls are given as the source filed them. The calls are words filed in the database; no cut-off is given here.

Columns and labels:
[1] = tested on: Mus musculus; experiment: Anti-angiogenesis activity in FVB mouse model assessed as inhibition of VEGF-induced tissue weight at 50 mg/kg, po qd treated for 4 to 6 hrs prior to chamber implantation and continuing for 4 days measured after 24 hrs post last dose; assay type: functional, organism-based; conditions: time 5.0 day
Outline: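 Chamber model in female FVB mice: VEGF (2 μg/mL) agar/heparin chambers s.c. in flank, oral dosing once daily starting 4-6 h before implantation and continuing 4 days; vascularized tissue harvested and weighed 24 h after final dose; 6 mice per group.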

[2] = biological target: Fibroblast growth factor receptor 3 (Homo sapiens) (UniProt P22607); experiment: Inhibition of human recombinant GST-fused FGFR3 expressed in baculovirus expression system using poly-Glu-Tyr (4:1) as substrate measured after 10 mins in presence of gamma-[33P]-ATP by scintillation counting analysis
Outline: (§1)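 GST-fused kinase domains were expressed in baculovirus and purified on glutathione-Sepharose. 10 min at ambient temperature, stopped with EDTA. Filter binding and scintillation counting. IC50 by linear regression of percent inhibition.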

[3] = tested on: BaF3; experiment: Antiproliferative activity against mouse BaF3 cells expressing PTC3-RET assessed as cell growth inhibition measured after 72 hrs by Alamar Blue assay; conditions: BaF3, 72 h
[4] = tested on: BaF3; experiment: Antiproliferative activity against mouse BaF3 cells expressing NPM-ALK assessed as cell growth inhibition measured after 72 hrs by Alamar Blue assay; conditions: BaF3, 72 h
[5] = tested on: BaF3; experiment: Antiproliferative activity against mouse BaF3 cells expressing Tel-IGF-1R assessed as cell growth inhibition measured after 72 hrs by Alamar Blue assay; conditions: BaF3, 72 h
[6] = tested on: BaF3; experiment: Antiproliferative activity against mouse BaF3 cells expressing Bcr-ABL assessed as cell growth inhibition measured after 72 hrs by Alamar Blue assay; conditions: BaF3, 72 h
[7] = tested on: BaF3; experiment: Antiproliferative activity against mouse BaF3 cells expressing Trp-MET assessed as cell growth inhibition measured after 72 hrs by Alamar Blue assay; conditions: BaF3, 72 h
[8] = tested on: BaF3; experiment: Antiproliferative activity against mouse BaF3 cells expressing ERBB2 V659E mutant assessed as cell growth inhibition measured after 72 hrs by Alamar Blue assay; conditions: BaF3, 72 h
[9] = tested on: BaF3; experiment: Antiproliferative activity against mouse BaF3 cells assessed as cell growth inhibition measured after 72 hrs by Alamar Blue assay; conditions: BaF3, 72 h
[10] = tested on: BaF3; experiment: Antiproliferative activity against mouse BaF3 cells expressing FLT3-ITD assessed as cell growth inhibition measured after 72 hrs by Alamar Blue assay; conditions: BaF3, 72 h
[11] = biological target: Cyclin-dependent kinase 1 (Homo sapiens) (UniProt P06493); experiment: Inhibition of human recombinant GST-fused CDK1 expressed in baculovirus expression system using poly-Glu-Tyr (4:1) as substrate measured after 10 mins in presence of gamma-[33P]-ATP by scintillation counting analysis; outline: as §1
[12] = biological target: Hepatocyte growth factor receptor (Homo sapiens) (UniProt P08581); experiment: Inhibition of human recombinant GST-fused c-MET expressed in baculovirus expression system using poly-Glu-Tyr (4:1) as substrate measured after 10 mins in presence of gamma-[33P]-ATP by scintillation counting analysis; outline: as §1
[13] = tested on: BaF3; experiment: Antiproliferative activity against mouse BaF3 cells expressing KIT D816V mutant assessed as cell growth inhibition measured after 72 hrs by Alamar Blue assay; conditions: BaF3, 72 h
[14] = tested on: BaF3; experiment: Antiproliferative activity against mouse BaF3 cells expressing Tel-FGFR3 assessed as cell growth inhibition measured after 72 hrs by Alamar Blue assay; conditions: BaF3, 72 h
[15] = biological target: Vascular endothelial growth factor receptor 2 (Mus musculus, UniProt P35918); experiment: Inhibition of mouse recombinant GST-fused VEGFR2 kinase domain expressed in baculovirus expression system using poly-Glu-Tyr (4:1) as substrate measured after 10 mins in presence of gamma-[33P]-ATP by scintillation counting analysis; outline: as §1
[16] = tested on: HUVEC; experiment: Antiproliferative activity against bFGF-stimulated HUVEC cells assessed as cell growth inhibition measured after 24 hrs by BrdUrd incorporation based spectrophotometric analysis; conditions: Homo sapiens
[17] = tested on: B16-BL6; experiment: Antitumor activity against mouse B16-BL6 cells implanted in C57BL/6jNpa mouse assessed as metastatic tumor growth inhibition by measuring T/C ratio at 100 mg/kg, po qd administered started on day 7 post implantation measured after 21 days relative to control; assay type: functional; conditions: time 7-21 day
Outline: (§2)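 Female C57BL/6JNpa mice, 50000 B16/BL6 cells intradermally in both ear pinnae; primary tumor area (mm²) imaged days 7, 14, 21; randomized day 7 into groups of 5-6, oral dosing in PEG200 or PEG300 vehicle daily (or every 2 days) for 14 days; day 21 cervical lymph nodes weighed, metastasis lysates assayed for TIE-2 by ELISA; T/C ratios.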

[18] = Antitumor activity against rat BN472 cell implanted in Brown-Norway rat assessed as tumor growth inhibition by measuring T/C ratio at 100 mg/kg, po qd measured upto 14 days; assay type: functional; conditions: time <= 14 day
Outline: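 Female Brown-Norway rats (160-180 g) given 3 mm³ BN472 tumor fragments in mammary fat pads; at about 200 mm², randomized into groups of 7-8 and dosed orally with compound or PEG300 vehicle over 14 days; tumor growth followed, T/C computed; significance by 2-way RM-ANOVA.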

[19] = tested on: B16-BL6; experiment: Antitumor activity against mouse B16-BL6 cells implanted in C57BL/6jNpa mouse assessed as primary tumor growth inhibition by measuring T/C ratio at 100 mg/kg, po qd administered started on day 7 post implantation measured after 21 days; assay type: functional; conditions: time 7-21 day; outline: as §2
[20] = tested on: HUVEC; experiment: Antiproliferative activity against VEGF-stimulated HUVEC cells assessed as cell growth inhibition measured after 24 hrs by BrdUrd incorporation based spectrophotometric analysis; conditions: Homo sapiens
[21] = tested on: BaF3; experiment: Antiproliferative activity against mouse BaF3 cells expressing Tel-PDGFRbeta assessed as cell growth inhibition measured after 72 hrs by Alamar Blue assay; conditions: BaF3, 72 h
[22] = Antitumor activity against rat BN472 cell implanted in Brown-Norway rat assessed as tumor growth inhibition by measuring T/C ratio at 30 mg/kg, po qd measured upto 14 days; assay type: functional; conditions: time <= 14 day
Outline: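 Female Brown-Norway rats (160–180 g) received 3 mm³ BN472 tumor fragments in the mammary fat pad. Randomized at about 200 mm² tumor, 2–3 weeks after transplant, into groups of 7–8. Oral daily dosing in PEG300 vehicle for 14 days. Tumor growth curves were compared with vehicle. Experiment run twice.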

Chain of Fibroblast growth factor receptor 3 (Homo sapiens) (P22607 23-806 limits assumed): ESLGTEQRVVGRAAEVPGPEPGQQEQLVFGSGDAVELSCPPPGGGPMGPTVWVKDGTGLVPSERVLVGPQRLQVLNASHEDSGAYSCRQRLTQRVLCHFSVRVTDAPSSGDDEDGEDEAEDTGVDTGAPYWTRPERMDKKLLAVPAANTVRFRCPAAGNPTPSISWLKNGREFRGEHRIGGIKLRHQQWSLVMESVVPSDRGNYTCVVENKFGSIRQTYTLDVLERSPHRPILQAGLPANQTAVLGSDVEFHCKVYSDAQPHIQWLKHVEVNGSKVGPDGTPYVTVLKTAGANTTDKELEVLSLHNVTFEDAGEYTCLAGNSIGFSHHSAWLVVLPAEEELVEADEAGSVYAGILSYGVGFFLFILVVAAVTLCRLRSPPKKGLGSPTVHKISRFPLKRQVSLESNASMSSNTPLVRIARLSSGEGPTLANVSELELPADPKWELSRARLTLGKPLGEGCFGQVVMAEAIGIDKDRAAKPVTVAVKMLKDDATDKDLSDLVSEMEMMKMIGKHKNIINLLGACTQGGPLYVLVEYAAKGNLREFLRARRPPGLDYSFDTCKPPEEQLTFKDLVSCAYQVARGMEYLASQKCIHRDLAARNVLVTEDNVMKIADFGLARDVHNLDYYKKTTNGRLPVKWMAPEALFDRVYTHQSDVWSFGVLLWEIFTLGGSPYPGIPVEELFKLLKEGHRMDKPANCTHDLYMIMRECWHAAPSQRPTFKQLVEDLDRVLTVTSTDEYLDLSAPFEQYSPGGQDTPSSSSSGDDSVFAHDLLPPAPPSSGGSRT
Chain of Hepatocyte growth factor receptor (Homo sapiens) (P08581 whole entry, the tested form may be a part): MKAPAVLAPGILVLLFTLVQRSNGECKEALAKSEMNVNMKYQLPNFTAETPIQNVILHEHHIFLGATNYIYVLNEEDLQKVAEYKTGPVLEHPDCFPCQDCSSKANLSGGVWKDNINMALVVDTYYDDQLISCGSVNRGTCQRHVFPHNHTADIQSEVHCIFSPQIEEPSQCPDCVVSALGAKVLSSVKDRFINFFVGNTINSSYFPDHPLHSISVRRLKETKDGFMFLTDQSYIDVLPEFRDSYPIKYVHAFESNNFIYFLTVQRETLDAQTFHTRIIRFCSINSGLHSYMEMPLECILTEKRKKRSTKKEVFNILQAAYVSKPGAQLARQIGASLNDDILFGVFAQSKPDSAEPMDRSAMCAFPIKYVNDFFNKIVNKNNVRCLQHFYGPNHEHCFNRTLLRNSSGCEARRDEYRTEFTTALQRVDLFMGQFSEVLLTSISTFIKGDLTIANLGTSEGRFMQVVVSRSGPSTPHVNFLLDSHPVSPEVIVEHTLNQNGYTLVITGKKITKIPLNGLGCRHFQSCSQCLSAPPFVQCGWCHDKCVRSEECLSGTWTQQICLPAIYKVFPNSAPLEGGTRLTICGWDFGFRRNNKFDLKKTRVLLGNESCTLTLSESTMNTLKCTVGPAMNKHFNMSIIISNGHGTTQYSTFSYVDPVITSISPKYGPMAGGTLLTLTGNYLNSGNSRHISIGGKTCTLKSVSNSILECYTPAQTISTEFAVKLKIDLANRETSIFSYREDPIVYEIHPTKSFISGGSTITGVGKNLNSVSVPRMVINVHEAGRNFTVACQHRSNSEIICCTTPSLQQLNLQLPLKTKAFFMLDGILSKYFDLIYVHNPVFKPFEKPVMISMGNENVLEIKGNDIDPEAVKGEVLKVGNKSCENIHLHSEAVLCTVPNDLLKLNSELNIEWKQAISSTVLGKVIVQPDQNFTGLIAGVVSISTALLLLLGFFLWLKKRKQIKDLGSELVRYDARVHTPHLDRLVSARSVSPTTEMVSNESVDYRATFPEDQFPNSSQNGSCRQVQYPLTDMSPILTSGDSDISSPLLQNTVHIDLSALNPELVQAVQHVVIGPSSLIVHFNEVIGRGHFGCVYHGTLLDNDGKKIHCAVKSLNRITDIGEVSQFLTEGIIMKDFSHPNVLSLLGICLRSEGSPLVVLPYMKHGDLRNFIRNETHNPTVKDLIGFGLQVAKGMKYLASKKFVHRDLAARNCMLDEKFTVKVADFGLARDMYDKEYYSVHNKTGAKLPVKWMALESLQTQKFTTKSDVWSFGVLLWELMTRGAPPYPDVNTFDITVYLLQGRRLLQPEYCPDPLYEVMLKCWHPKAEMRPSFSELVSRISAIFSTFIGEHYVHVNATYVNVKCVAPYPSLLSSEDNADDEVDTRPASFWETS
Chain of Cyclin-dependent kinase 1 (Homo sapiens) (P06493 whole entry, looked up, the tested form may be a part): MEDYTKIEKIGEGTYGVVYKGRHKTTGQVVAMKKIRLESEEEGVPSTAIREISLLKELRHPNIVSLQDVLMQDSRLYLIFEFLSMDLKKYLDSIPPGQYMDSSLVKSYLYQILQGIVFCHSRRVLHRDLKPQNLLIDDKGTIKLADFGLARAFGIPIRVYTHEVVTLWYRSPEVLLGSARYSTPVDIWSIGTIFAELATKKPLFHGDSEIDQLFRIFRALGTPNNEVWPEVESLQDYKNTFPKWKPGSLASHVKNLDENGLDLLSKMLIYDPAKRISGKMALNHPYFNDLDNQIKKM
Chain of Vascular endothelial growth factor receptor 2 (P35918 whole entry, the tested form may be a part): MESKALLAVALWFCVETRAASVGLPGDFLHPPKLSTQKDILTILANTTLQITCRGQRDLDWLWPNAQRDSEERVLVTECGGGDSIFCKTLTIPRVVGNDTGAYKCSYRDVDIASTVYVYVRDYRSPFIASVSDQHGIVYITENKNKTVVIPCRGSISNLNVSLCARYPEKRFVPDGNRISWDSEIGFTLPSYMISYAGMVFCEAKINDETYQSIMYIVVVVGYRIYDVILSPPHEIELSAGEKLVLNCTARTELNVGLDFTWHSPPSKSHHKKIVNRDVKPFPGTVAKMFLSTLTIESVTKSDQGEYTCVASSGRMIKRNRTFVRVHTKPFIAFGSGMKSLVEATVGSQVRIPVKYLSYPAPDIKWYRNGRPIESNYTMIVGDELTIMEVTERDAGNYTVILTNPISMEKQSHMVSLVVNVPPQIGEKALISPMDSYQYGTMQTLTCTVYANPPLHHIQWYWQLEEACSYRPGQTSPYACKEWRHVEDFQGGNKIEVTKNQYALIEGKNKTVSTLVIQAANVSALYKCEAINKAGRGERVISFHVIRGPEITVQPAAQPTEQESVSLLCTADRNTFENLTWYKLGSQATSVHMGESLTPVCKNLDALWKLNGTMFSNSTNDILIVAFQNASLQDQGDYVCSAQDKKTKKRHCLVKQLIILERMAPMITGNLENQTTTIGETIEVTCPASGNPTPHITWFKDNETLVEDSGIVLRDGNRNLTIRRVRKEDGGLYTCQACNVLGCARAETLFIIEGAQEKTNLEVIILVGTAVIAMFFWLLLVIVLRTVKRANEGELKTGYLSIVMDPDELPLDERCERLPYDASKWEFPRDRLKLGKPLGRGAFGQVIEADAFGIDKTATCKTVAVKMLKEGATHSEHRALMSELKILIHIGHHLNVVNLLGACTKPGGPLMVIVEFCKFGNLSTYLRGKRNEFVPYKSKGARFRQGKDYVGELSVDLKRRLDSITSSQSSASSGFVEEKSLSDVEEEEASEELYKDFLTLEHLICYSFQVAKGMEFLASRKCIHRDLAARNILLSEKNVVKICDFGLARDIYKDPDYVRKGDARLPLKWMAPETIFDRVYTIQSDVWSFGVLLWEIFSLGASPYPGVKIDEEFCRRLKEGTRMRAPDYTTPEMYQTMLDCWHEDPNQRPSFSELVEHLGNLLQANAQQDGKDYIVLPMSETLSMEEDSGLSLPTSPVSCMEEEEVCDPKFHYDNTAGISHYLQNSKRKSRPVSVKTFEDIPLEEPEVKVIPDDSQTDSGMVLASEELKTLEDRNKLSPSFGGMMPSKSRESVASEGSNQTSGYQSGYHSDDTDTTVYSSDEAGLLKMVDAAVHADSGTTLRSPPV

Row | IC50 [3] | IC50 [4] | IC50 [5] | IC50 [6] | IC50 [7] | IC50 [8] | IC50 [9] | IC50 [10] | IC50 [13] | IC50 [14] | Structure (SMILES) | Activity [1] | other results
1 | – | – | – | – | – | – | – | – | – | – | Cc1[nH]c(/C=C2\C(=O)Nc3ccccc32)c(C)c1CCC(=O)O | Active | –
2 | 0.078 µM | 1.01 µM | 3.68 µM | 5.82 µM | 7.4 µM | 4.21 µM | > 10 µM | 0.012 µM | 2.8 µM | 2.46 µM | CNC(=O)c1cc(Oc2ccc(NC(=O)Nc3ccc(Cl)c(C(F)(F)F)c3)cc2)ccn1 [SORAFENIB] | – | inhibition [2]: Active; inhibition [11]: Active; inhibition [12]: Active
3 | 2.9 µM | > 5.5 µM | 8.4 µM | > 5.5 µM | > 5.5 µM | 5.6 µM | > 10 µM | > 5.5 µM | > 5.5 µM | > 5.5 µM | O=C(Nc1cccc(C(F)(F)F)c1)c1ccccc1NCc1ccncc1 | – | IC50 [15]: 0.055 µM; IC50 [16]: > 3 µM; T/C [17]: 0.17; T/C [18]: 0.37; T/C [19]: 0.35; IC50 [20]: 0.001 µM; IC50 [21]: 0.019 µM
4 | – | – | – | – | – | – | – | – | – | – | COc1cc2/c(=N/c3ccc(Br)cc3F)nc[nH]c2cc1OCC1CCN(C)CC1 [VANDETANIB] | Active | T/C [22]: 0.35
